According to ChEMBL document CHEMBL3632560, “1,4-Oxazine β-Secretase 1 (BACE1) Inhibitors: From Hit Generation to Orally Bioavailable Brain Penetrant Leads” (J Med Chem, 2015):

Legend:
[1] = Dissociation constant, pKa of the compound by potentiometric titration assay; type: physicochemical
[2] = Drug metabolism in human liver microsomes at 1 uM after 15 min by HPLC-MS/MS analysis; type: ADME; conditions: read-out: Drug metabolism
[3] = Drug metabolism in mouse liver microsomes at 1 uM after 15 min by HPLC-MS/MS analysis; type: ADME; conditions: read-out: Drug metabolism
[4] = system: MDR1 (human); experiment: Apparent permeability across apical to basolateral side in pig LLC cells transfected with human MDR1 at 5 uM by HPLC-MS/MS analysis; type: ADME, cell-based, Sus scrofa; conditions: LLC-PK1
[5] = Distribution coefficient, logD of the compound by chromatography; type: physicochemical; conditions: octanol/water
[6] = Drug metabolism in dog liver microsomes at 1 uM after 15 min by HPLC-MS/MS analysis; type: ADME, Canis lupus familiaris; conditions: read-out: Drug metabolism
Procedure, shortened: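 Final solvent 0.01% DMSO and 0.5% acetonitrile. Reaction started with NADPH and quenched with acetonitrile at 15 min. Percent metabolized is parent loss measured by HPLC-MS/MS.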

[7] = Ratio of drug level in brain to plasma of pathogen free CD1 Swiss mouse at 10 mg/kg, po; type: ADME, organism-based
Procedure, shortened: (§1)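 Fasted male CD1 Swiss SPF mice dosed 10 mg/kg p.o. (n=6) in 20% HPβCD at pH 3.9 or 20% SBEβCD at pH 3.5. Plasma and brain taken at 2, 4 and 7 h. One hemisphere used for drug bioanalysis; the other was homogenized for Aβ42 and Aβ total by sandwich immunoassay. Kp calculated from AUC0-last.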

[8] = Drug uptake in pathogen free CD1 Swiss mouse brain at 10 mg/kg, po after 4 hrs; type: ADME, organism-based; conditions: read-out: Drug uptake; procedure, shortened: as §1
[9] = Elimination half-life in Beagle dog at 2.5 mg/kg, po; type: ADME, organism-based, Canis lupus familiaris; conditions: in vivo, read-out: beta t1/2 (converted)
Procedure, shortened: (§2)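 Fasted Beagle dogs, 2 male and 2 female per dose group, given doses from 0.08 to 10 mg/kg in 20% HPβCD at pH 3.5. Plasma drug levels followed over time to give Cmax, Tmax and T½. CSF Aβ42 measured by MesoScale electrochemiluminescence for up to 50 h after dosing.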

[10] = Cmax in Beagle dog at 2.5 mg/kg, po; type: ADME, organism-based, Canis lupus familiaris; set-up: dose 2.5 mg/kg, route oral; conditions: in vivo; procedure, shortened: as §2
[11] = Tmax in Beagle dog at 2.5 mg/kg, po; type: ADME, organism-based, Canis lupus familiaris; conditions: in vivo; procedure, shortened: as §2

| Compound | pKa [1] | metabolised at 0.25 h, 1 µM [2] [%] | metabolised at 0.25 h, 1 µM [3] [%] | further results |
| --- | --- | --- | --- | --- |
| COc1cnc(C(=O)Nc2ccc(F)c([C@@]3(C)N=C(N)CO[C@@]3(F)C(F)(F)F)c2)cn1 | 6.8 | – | – | chromatographic logD [5]: 3.43 |
| COc1cnc(C(=O)Nc2ccc(F)c([C@@]3(C)N=C(N)CO[C@]3(F)C(F)(F)F)c2)cn1 | 6.9 | – | – | – |
| COc1cnc(C(=O)Nc2ccc(F)c([C@@]3(C4CC4)N=C(N)CO[C@@H]3F)c2)cn1 | 7.8 | – | – | – |
| C[C@]1(c2cc(N)ccc2F)N=C(N)CO[C@@H]1F | 8.1 | – | – | – |
| C[C@]1(c2cc(N)ccc2F)N=C(N)CO[C@H]1C(F)(F)F | 8 | – | – | – |
| COc1cnc(C(=O)Nc2ccnc([C@@]3(C)N=C(N)CO[C@@H]3F)c2)cn1 (racemic) | 2.6 | – | – | – |
| COc1cnc(C(=O)Nc2cc([C@@]3(C)N=C(N)CO[C@@H]3F)ccn2)cn1 (racemic) | 2.8 | – | – | – |

The next lines start with results.

| pKa [1] | metabolised at 0.25 h, 1 µM [2] [%] | metabolised at 0.25 h, 1 µM [3] [%] | Compound | further results |
| --- | --- | --- | --- | --- |
| 9.6 | 0 | 6 | C[C@@]1(c2cccc(NC(=O)c3ccc(Cl)cn3)c2)COCC(N)=N1 | – |
| 9 | 1 | 6 | COc1cnc(C(=O)Nc2ccc(F)c([C@]3(C)COCC(N)=N3)c2)cn1 | Papp A→B at 5 µM [4]: 3.7 ×10⁻⁶ cm/s |
| 7.6 | – | – | COc1cnc(C(=O)Nc2ccc(F)c([C@@]3(C)N=C(N)CO[C@H]3F)c2)cn1 | – |
| 7.8 | 31 | 3 | COc1cnc(C(=O)Nc2ccc(F)c([C@@]3(C)N=C(N)CO[C@@H]3F)c2)cn1 | chromatographic logD [5]: 2.04; metabolised at 0.25 h, 1 µM [6]: 70%; Kp [7]: 0.65; concentration at 4 h [8]: 195 ng/g |
| 7.9 | 0 | 17 | C[C@]1(c2cc(NC(=O)c3ccc(Cl)cn3)ccc2F)N=C(N)CO[C@@H]1F | Papp A→B at 5 µM [4]: 8.5 ×10⁻⁶ cm/s; metabolised at 0.25 h, 1 µM [6]: 7% |
| 7.4 | 16 | 98 | Cc1cc(Cl)cnc1C(=O)Nc1ccc(F)c([C@@]2(C)N=C(N)CO[C@@H]2F)c1 | Papp A→B at 5 µM [4]: 9.3 ×10⁻⁶ cm/s; metabolised at 0.25 h, 1 µM [6]: 21% |
| 7.9 | 0 | 2 | C[C@]1(c2cc(NC(=O)c3ccc(C#N)cn3)ccc2F)N=C(N)CO[C@@H]1F | metabolised at 0.25 h, 1 µM [6]: 0%; Kp [7]: 0.33; half-life [9]: 25 h; concentration at 4 h [8]: 98 ng/g; Cmax [10]: 571 ng/mL; Tmax [11]: 2.5 h |
| 9.8 | – | – | CC1(c2ccccc2)COCC(N)=N1 (stereo not drawn) | – |
